# Measured values reported in ChEMBL document CHEMBL4811225 (J Med Chem, 2021).
# Where a SMILES comes first, the peptide text is derived from it. Bridges are numbered along the chain shown (N, C = ends).
# Key:
# [1] = target: Nicotinic acetylcholine receptor alpha6/alpha3/beta2/beta3 (Rattus norvegicus, UniProt P04757+P12390+P12391+P43143); format: cell-based, Oocyte
# [2] = target: Neuronal acetylcholine receptor; alpha4/beta2 (Homo sapiens, UniProt P17787+P43681); experiment: Inhibition of human alpha4beta2 nAChR expressed in Xenopus laevis oocytes assessed as inhibition of acetylcholine-induced current response at 10 uM by two-electrode voltage-clamp method relative to control; format: cell-based; settings: Oocyte
# Summary of the method: (§1)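 Oocytes (stage IV–V) injected with equal-ratio cRNAs of cloned subunits; TEVC 1–5 days post-injection. ACh 100 μM for β2-containing and α9α10 subtypes, 1 s pulses every 60 s. Peptide 10 μM in 5 min static bath; response normalized to ACh response after 5 min control-saline bath; mean ± SD, n = 4.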
# [3] = target: Neuronal acetylcholine receptor; alpha9/alpha10 (Homo sapiens, UniProt Q9GZZ6+Q9UGM1); experiment: Inhibition of human alpha9alpha10 nAChR expressed in Xenopus laevis oocytes assessed as inhibition of acetylcholine-induced current response by two-electrode voltage-clamp method; format: cell-based, Oocyte
# Sequence of Neuronal acetylcholine receptor; alpha9/alpha10 (Q9UGM1 whole entry, the tested form may be a part): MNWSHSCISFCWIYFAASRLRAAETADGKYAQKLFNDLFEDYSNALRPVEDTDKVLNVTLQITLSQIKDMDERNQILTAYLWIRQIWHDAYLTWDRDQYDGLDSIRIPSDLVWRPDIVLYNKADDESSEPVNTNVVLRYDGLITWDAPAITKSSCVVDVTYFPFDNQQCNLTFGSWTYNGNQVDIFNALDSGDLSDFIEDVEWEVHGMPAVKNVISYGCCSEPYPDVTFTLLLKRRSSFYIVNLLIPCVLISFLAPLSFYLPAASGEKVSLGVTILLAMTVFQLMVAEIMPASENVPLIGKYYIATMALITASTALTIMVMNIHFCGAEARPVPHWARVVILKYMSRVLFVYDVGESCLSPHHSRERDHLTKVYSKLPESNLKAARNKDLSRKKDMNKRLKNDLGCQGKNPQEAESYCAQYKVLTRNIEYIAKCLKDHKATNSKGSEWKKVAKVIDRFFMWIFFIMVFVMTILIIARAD
# Sequence of Neuronal acetylcholine receptor; alpha9/alpha10 (Q9GZZ6 whole entry, the tested form may be a part): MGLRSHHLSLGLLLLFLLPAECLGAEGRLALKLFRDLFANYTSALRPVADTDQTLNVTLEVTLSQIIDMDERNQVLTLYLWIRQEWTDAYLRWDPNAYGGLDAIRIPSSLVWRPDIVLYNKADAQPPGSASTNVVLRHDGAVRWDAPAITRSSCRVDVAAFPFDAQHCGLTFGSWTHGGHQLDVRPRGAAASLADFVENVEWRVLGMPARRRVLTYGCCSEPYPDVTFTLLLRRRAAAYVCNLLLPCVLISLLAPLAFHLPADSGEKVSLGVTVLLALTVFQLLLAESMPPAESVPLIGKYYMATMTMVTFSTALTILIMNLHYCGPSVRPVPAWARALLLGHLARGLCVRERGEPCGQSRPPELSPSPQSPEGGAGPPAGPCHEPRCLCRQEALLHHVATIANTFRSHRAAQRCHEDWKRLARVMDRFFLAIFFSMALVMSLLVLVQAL
# Summary of the method: (§2)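 Two-electrode voltage clamp of stage IV–V oocytes 1–5 days after equal-ratio cRNA injection; ACh 100 μM (β2-containing subtypes, α9α10), 1 s every 60 s in frog saline. Peptide perfused up to 1 μM, responses normalized to mean of three control responses; above 1 μM, 5 min static bath. IC50 with 95% CI; n = oocytes.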
# [4] = target: Neuronal acetylcholine receptor; alpha2/beta2 (Homo sapiens, UniProt P17787+Q15822); experiment: Inhibition of human alpha2beta2 nAChR expressed in Xenopus laevis oocytes assessed as inhibition of acetylcholine-induced current response at 10 uM by two-electrode voltage-clamp method relative to control; format: cell-based; settings: Oocyte
# Summary of the method: as §1
# [5] = target: Nicotinic acetylcholine receptor alpha9/alpha10 (Rattus norvegicus, UniProt P43144+Q9JLB5); experiment: Inhibition of rat alpha9alpha10 nAChR expressed in Xenopus laevis oocytes assessed as inhibition of acetylcholine-induced current response by two-electrode voltage-clamp method; format: cell-based, Oocyte
# Sequence of Nicotinic acetylcholine receptor alpha9/alpha10 (P43144 whole entry): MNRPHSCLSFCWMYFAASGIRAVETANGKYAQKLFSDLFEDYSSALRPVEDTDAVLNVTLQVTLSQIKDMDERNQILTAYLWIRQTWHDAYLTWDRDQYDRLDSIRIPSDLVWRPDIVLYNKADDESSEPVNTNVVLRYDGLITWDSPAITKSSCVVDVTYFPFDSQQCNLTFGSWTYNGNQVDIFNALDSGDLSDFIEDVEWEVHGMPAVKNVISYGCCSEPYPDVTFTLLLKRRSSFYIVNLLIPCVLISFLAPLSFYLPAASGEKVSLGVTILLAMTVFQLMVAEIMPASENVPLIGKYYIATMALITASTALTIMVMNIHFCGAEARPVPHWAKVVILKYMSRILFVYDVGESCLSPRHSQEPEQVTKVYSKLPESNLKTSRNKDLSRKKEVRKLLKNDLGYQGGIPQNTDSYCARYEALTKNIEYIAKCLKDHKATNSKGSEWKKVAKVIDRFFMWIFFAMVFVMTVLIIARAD
# Sequence of Nicotinic acetylcholine receptor alpha9/alpha10 (Q9JLB5 whole entry): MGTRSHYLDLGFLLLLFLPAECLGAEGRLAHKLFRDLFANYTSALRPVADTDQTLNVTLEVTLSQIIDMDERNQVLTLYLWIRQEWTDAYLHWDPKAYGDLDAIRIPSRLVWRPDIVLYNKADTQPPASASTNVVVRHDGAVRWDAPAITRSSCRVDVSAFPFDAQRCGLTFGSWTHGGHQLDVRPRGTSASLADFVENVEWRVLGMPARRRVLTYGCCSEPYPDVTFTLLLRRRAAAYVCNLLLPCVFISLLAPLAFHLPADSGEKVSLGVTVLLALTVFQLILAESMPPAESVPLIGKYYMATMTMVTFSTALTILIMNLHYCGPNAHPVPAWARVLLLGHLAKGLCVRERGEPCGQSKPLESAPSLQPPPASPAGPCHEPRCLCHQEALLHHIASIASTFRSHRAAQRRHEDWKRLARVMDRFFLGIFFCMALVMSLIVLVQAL
# Summary of the method: as §2
# [6] = target: Neuronal acetylcholine receptor; alpha3/alpha6/beta2/beta3 (Homo sapiens, UniProt P17787+P32297+Q05901+Q15825); experiment: Inhibition of human alpha6/alpha3beta2beta3 nAChR expressed in Xenopus laevis oocytes assessed as inhibition of acetylcholine-induced current response by two-electrode voltage-clamp method; format: cell-based, Oocyte
# Sequence of Neuronal acetylcholine receptor; alpha3/alpha6/beta2/beta3 (P17787 whole entry): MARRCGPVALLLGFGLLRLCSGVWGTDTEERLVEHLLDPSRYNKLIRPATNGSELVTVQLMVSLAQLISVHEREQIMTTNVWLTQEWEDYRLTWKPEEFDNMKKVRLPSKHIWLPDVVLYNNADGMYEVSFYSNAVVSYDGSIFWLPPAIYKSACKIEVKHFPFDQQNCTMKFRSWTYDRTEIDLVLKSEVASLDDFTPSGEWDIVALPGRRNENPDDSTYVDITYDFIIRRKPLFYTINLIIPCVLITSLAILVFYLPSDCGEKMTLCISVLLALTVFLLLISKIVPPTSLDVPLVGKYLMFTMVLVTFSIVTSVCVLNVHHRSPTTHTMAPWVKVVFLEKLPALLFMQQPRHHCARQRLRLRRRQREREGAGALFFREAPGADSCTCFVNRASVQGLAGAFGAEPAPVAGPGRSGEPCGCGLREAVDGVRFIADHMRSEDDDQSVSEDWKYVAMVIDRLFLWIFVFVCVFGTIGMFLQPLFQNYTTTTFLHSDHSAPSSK
# Sequence of Neuronal acetylcholine receptor; alpha3/alpha6/beta2/beta3 (P32297 whole entry): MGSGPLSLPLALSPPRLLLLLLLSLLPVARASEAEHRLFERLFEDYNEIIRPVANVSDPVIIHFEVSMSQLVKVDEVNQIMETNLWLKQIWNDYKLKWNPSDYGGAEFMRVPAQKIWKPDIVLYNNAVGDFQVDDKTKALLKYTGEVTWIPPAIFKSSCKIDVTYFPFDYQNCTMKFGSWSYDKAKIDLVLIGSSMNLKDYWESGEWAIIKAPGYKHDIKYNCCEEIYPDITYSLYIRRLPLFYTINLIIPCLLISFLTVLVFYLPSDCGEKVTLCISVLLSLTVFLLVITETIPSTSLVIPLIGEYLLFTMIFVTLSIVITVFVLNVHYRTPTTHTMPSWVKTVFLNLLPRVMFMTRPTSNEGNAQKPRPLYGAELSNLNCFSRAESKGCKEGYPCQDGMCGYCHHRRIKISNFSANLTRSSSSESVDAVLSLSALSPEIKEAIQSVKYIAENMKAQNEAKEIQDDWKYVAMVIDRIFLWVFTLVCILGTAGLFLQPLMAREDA
# Sequence of Neuronal acetylcholine receptor; alpha3/alpha6/beta2/beta3 (Q15825 whole entry): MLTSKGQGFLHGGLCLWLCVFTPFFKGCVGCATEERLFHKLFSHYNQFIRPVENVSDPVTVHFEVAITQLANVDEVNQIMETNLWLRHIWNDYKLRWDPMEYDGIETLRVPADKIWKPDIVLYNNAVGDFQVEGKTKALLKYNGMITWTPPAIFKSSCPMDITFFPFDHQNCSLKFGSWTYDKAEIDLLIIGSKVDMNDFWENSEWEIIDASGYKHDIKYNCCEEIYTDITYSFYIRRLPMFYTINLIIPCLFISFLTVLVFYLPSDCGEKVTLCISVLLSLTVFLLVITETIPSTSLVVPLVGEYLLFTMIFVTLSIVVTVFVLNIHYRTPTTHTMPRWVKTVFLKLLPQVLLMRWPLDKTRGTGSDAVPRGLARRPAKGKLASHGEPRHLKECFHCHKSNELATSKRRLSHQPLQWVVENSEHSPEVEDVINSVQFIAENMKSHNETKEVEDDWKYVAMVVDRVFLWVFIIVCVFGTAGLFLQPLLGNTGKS
# Sequence of Neuronal acetylcholine receptor; alpha3/alpha6/beta2/beta3 (Q05901 whole entry): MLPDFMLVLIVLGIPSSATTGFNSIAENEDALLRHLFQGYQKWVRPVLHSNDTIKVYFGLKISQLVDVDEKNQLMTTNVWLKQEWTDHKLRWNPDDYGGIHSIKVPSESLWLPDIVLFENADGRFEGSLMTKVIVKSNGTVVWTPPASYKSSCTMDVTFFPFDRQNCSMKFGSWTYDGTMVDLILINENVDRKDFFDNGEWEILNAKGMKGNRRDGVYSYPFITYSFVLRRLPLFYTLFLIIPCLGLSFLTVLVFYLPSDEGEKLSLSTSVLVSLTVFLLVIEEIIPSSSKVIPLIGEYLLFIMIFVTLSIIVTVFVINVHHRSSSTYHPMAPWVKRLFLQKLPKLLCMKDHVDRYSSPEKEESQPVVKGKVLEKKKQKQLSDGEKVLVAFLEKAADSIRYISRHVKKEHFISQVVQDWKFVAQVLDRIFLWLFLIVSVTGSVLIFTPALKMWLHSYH
# Summary of the method: as §2
# [7] = Inhibition of human alpha4beta4 nAChR expressed in Xenopus laevis oocytes assessed as inhibition of acetylcholine-induced current response by two-electrode voltage-clamp method; format: cell-based; settings: Oocyte
# Summary of the method: (§3)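 TEVC on stage IV–V oocytes 1–5 days after equal-ratio cRNA injection (α2β4, α3β4, α4β4, α7). ACh 300 μM, 1 s pulses at 60 s intervals under frog saline perfusion. Peptide perfused to 1 μM, normalized to average of three control responses; higher concentrations by 5 min static bath. IC50 with 95% CI, n oocytes.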
# Rattus norvegicus [8] = species: Rattus norvegicus; experiment: Selectivity ratio of IC50 for rat alpha2beta4 nAChR to IC50 for rat alpha6/alpha3beta4 nAChR
# Summary of the method: (§4)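 Ratio of each subtype's IC50, from TEVC inhibition of ACh-evoked currents in X. laevis oocytes, to the IC50 at the same species' α6/α3β4 nAChR; IC50 values with 95% CI, n = number of oocytes.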
# [9] = target: T1, Neuronal acetylcholine receptor subunit alpha-7 (Homo sapiens, UniProt P36544); experiment: Inhibition of human alpha7 nAChR expressed in Xenopus laevis oocytes assessed as inhibition of acetylcholine-induced current response at 10 uM by two-electrode voltage-clamp method relative to control; format: cell-based; settings: Oocyte
# T1 sequence (P36544 whole entry): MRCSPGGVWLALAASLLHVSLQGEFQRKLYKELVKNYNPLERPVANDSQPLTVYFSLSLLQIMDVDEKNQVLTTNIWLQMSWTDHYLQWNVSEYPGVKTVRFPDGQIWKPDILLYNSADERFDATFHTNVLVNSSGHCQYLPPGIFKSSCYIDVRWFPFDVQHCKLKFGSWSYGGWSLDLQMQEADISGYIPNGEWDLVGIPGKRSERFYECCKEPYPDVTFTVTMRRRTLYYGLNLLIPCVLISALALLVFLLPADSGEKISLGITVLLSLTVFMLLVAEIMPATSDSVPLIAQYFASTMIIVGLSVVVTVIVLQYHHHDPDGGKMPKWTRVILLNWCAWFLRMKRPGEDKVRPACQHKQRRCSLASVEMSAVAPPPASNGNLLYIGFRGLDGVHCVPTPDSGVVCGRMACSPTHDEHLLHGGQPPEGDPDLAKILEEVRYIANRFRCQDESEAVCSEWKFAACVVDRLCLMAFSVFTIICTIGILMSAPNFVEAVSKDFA
# Summary of the method: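 Stage IV–V X. laevis oocytes expressing equal-ratio cRNAs of α2β4, α3β4, α4β4 or α7 subunits; TEVC 1–5 days after injection. ACh 300 μM, 1 s at 60 s intervals. 10 μM peptide as 5 min static bath, normalized to ACh response after 5 min bath of control saline; mean ± SD, n = 4.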
# Rattus norvegicus [10] = species: Rattus norvegicus; experiment: Selectivity ratio of IC50 for rat alpha2beta2 nAChR to IC50 for rat alpha6/alpha3beta4 nAChR
# Summary of the method: as §4
# [11] = target: Neuronal acetylcholine receptor; alpha2/beta2 (Rattus norvegicus, UniProt P12389+P12390); experiment: Inhibition of rat alpha2beta2 nAChR expressed in Xenopus laevis oocytes assessed as inhibition of acetylcholine-induced current response by two-electrode voltage-clamp method; format: cell-based, Oocyte
# Summary of the method: as §2
# Homo sapiens [12] = species: Homo sapiens; experiment: Selectivity ratio of IC50 for human alpha2beta2 nAChR to IC50 for human alpha6/alpha3beta4 nAChR
# Summary of the method: as §4
# [13] = target: T2, Neuronal acetylcholine receptor; alpha3/beta2 (Homo sapiens, UniProt P17787+P32297); experiment: Inhibition of human alpha3beta2 nAChR expressed in Xenopus laevis oocytes assessed as inhibition of acetylcholine-induced current response by two-electrode voltage-clamp method; format: cell-based, Oocyte
# T2 sequence (P17787 whole entry): as the sequence (P17787 whole entry) above
# T2 sequence (P32297 whole entry): as the sequence (P32297 whole entry) above
# Summary of the method: as §2
# [14] = target: T1, Neuronal acetylcholine receptor subunit alpha-7; experiment: Inhibition of human alpha7 nAChR expressed in Xenopus laevis oocytes assessed as inhibition of acetylcholine-induced current response by two-electrode voltage-clamp method; format: cell-based, Oocyte
# Summary of the method: as §3
# [15] = target: Neuronal acetylcholine receptor subunit alpha-6/alpha-3 (Homo sapiens) (UniProt P32297+Q15825); experiment: Inhibition of human alpha6beta4 nAChR expressed in Xenopus laevis oocytes assessed as recovery of acethylcholine-evoked currents at 10 uM treated for 10 mins followed by compound washout by two-electrode voltage-clamp method relative to control; format: cell-based; design: scale not given: the % may be the effect or the level left; settings: Oocyte
# [16] = target: Nicotinic acetylcholine receptor alpha-1/beta-1/delta/epsilon (Homo sapiens, UniProt P02708+P11230+Q04844+Q07001); experiment: Inhibition of human alpha1beta1deltaepsilon nAChR expressed in Xenopus laevis oocytes assessed as inhibition of acetylcholine-induced current response by two-electrode voltage-clamp method; format: cell-based, Oocyte
# Summary of the method: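 Stage IV–V X. laevis oocytes nucleus-injected with equal ratios of human α1, β1, δ, ε cDNAs; TEVC 1–5 days after injection. ACh 100 μM, 1 s every 60 s.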
# Homo sapiens [17] = species: Homo sapiens; experiment: Selectivity ratio of IC50 for human alpha2beta4 nAChR to IC50 for human alpha6/alpha3beta4 nAChR
# Summary of the method: as §4
# [18] = target: T2, Neuronal acetylcholine receptor; alpha3/beta2; experiment: Inhibition of human alpha3beta2 nAChR expressed in Xenopus laevis oocytes assessed as inhibition of acetylcholine-induced current response at 10 uM by two-electrode voltage-clamp method relative to control; format: cell-based; settings: Oocyte
# Summary of the method: as §1
# Rattus norvegicus [19] = species: Rattus norvegicus; experiment: Selectivity ratio of IC50 for rat alpha9alpha10 nAChR to IC50 for rat alpha6/alpha3beta4 nAChR
# Summary of the method: as §4
# Rattus norvegicus [20] = species: Rattus norvegicus; experiment: Selectivity ratio of IC50 for rat alpha4beta4 nAChR to IC50 for rat alpha6/alpha3beta4 nAChR
# Summary of the method: as §4
# [21] = target: Nicotinic acetylcholine receptor alpha-1/beta-1/delta/epsilon (Homo sapiens) (UniProt P02708+P11230+Q07001+Q04844); experiment: Inhibition of human alpha1beta1deltaepsilon nAChR expressed in Xenopus laevis oocytes assessed as inhibition of acetylcholine-induced current response at 10 uM by two-electrode voltage-clamp method relative to control; format: cell-based; settings: Oocyte
# Summary of the method: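 Human α1, β1, δ and ε cDNAs injected in equal ratios into the nucleus of stage IV–V X. laevis oocytes; TEVC 1–5 days later. ACh 100 μM, 1 s pulses at 60 s intervals. Peptide 10 μM applied as 5 min static bath; response normalized to ACh response after 5 min bath of control saline; mean ± SD, n = 4.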
# [22] = target: Nicotinic acetylcholine receptor alpha6/alpha3/beta4 (Homo sapiens, UniProt P30926+P32297+Q15825); format: cell-based, Oocyte
smiles,measurement,setting,value
"CC[C@H](C)[C@@H]1NC(=O)[C@H](CCC(=O)O)NC(=O)[C@@H]2CCCN2C(=O)[C@H](Cc2cnc[nH]2)NC(=O)[C@H](CC(N)=O)NC(=O)[C@H](C(C)C)NC(=O)[C@H](CC(N)=O)NC(=O)[C@@H]2CSSC[C@H](NC(=O)CN)C(=O)N[C@@H](CSSC[C@@H](C(N)=O)NC1=O)C(=O)N[C@@H](CO)C(=O)N[C@@H](Cc1cnc[nH]1)C(=O)N1CCC[C@H]1C(=O)N[C@@H](C(C)C)C(=O)N2 (H-GCCSHPVCNVNHPEIC-NH2; disulfide 2-8, 3-16)",IC50,[1],0.111 µM
same,inhibition,[2],91%
same,IC50,[3],> 10 µM
same,inhibition,[4],95%
same,IC50,[5],> 10 µM
same,IC50,[6],0.135 µM
same,IC50,[7],4.01 µM
same,Ratio IC50,Rattus norvegicus [8],> 20000
same,inhibition,[9],89%
same,Ratio IC50,Rattus norvegicus [10],> 20000
same,IC50,[11],> 10 µM
same,Ratio IC50,Homo sapiens [12],> 50000
same,IC50,[13],> 10 µM
same,IC50,[14],> 10 µM
same,Activity,[15],2%
same,IC50,[16],> 10 µM
same,Ratio IC50,Homo sapiens [17],> 50000
same,inhibition,[18],76%
same,Ratio IC50,Rattus norvegicus [19],> 20000
same,Ratio IC50,Rattus norvegicus [20],> 20000
same,inhibition,[21],93%
same,IC50,[22],0.0002 µM
